Results published in ChEMBL document CHEMBL1155459, “On-bead screening of a combinatorial fumaric acid derived peptide library yields antiplasmodial cysteine protease inhibitors with unusual peptide sequences” (J Med Chem, 2009).
Square brackets hold non-standard residues; d marks the D form. Peptide text beside a SMILES is read from it. * marks the point of attachment. Fumaroyl(AlaGlyPheOH) = C[C@H](NC(=O)/C=C/C(=O)*)C(=O)NCC(=O)N[C@@H](Cc1ccccc1)C(=O)O; Chg = N[C@H](C(=O)O)C1CCCCC1; Dap = NC[C@H](N)C(=O)O

Key:
[1] = Inhibition of Plasmodium falciparum falcipain-2 after 12 hrs by fluorescence spectroscopy-based on-bead assay; parameters: concentration or dose not given beside the values; conditions: concentration not given here
In short: (§1)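 Library members on resin (PEGA, theoretical loading 0.40 mmol/g; added as DMSO suspension, 0.64 mM final inhibitor) preincubated with enzyme 12 h, then Cbz-Phe-Arg-AMC 40 μM added; AMC release followed by fluorescence (ex 380/em 460 nm). Kinetics compared with inhibitor-free amino-PEGA resin.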

[2] = biological target: Rhodesain (Trypanosoma brucei rhodesiense) (UniProt Q95PM0); assay: Inhibition of Trypanosoma brucei rhodesiense rhodesain after 12 hrs by fluorescence spectroscopy-based on-bead assay; parameters: concentration or dose not given beside the values; conditions: concentration not given here; in short: as §1
Rhodesain (Trypanosoma brucei rhodesiense), sequence (Q95PM0 1-450): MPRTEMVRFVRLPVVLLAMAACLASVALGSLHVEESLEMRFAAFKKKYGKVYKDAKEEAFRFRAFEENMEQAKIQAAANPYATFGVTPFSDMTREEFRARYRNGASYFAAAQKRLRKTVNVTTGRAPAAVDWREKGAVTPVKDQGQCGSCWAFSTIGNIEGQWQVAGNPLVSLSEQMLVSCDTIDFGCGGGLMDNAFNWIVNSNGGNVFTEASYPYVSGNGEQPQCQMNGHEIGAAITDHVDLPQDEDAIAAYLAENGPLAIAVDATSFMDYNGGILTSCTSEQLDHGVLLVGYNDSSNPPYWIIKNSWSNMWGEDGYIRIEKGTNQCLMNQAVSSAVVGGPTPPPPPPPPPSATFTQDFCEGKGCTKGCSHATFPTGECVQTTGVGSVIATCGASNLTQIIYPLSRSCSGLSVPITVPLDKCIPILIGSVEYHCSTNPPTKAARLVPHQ

CC(C)[C@H](NC(=O)[C@@H](NC(=O)[C@H](Cc1ccccc1)NC(=O)[C@H](CCC(N)=O)NC(=O)/C=C/C(=O)NCC(=O)NCC(=O)N[C@@H](Cc1ccccc1)C(=O)O)C(C)C)C(N)=O (HELM PEPTIDE1{[O=C(/C=C/C(=O)[*:2])NCC(=O)NCC(=O)N[C@@H](Cc1ccccc1)C(=O)O].Q.F.V.V.[am]}$$$$V2.0)
inhibition [1]: 51%
inhibition [2]: 42%

CC(C)[C@H](NC(=O)[C@H](C)NC(=O)[C@@H](NC(=O)[C@H](CCC(N)=O)NC(=O)/C=C/C(=O)N[C@@H](C)C(=O)NCC(=O)N[C@@H](Cc1ccccc1)C(=O)O)c1ccccc1)C(N)=O (HELM PEPTIDE1{[C[C@H](NC(=O)/C=C/C(=O)[*:2])C(=O)NCC(=O)N[C@@H](Cc1ccccc1)C(=O)O].Q.[Phg].A.V.[am]}$$$$V2.0)
inhibition [1]: 55%
inhibition [2]: 12%

CC(C)[C@H](NC(=O)[C@H](C)NC(=O)[C@@H](NC(=O)[C@H](Cc1ccccc1)NC(=O)/C=C/C(=O)N[C@@H](C)C(=O)NCC(=O)N[C@@H](Cc1ccccc1)C(=O)O)c1ccccc1)C(N)=O (HELM PEPTIDE1{[C[C@H](NC(=O)/C=C/C(=O)[*:2])C(=O)NCC(=O)N[C@@H](Cc1ccccc1)C(=O)O].F.[Phg].A.V.[am]}$$$$V2.0)
inhibition [1]: 34%
inhibition [2]: 47%

CC(C)[C@H](NC(=O)[C@@H](NC(=O)[C@@H](NC(=O)[C@H](CC(N)=O)NC(=O)/C=C/C(=O)N[C@@H](C)C(=O)NCC(=O)N[C@@H](Cc1ccccc1)C(=O)O)c1ccccc1)C(C)C)C(N)=O (HELM PEPTIDE1{[C[C@H](NC(=O)/C=C/C(=O)[*:2])C(=O)NCC(=O)N[C@@H](Cc1ccccc1)C(=O)O].N.[Phg].V.V.[am]}$$$$V2.0)
inhibition [1]: 51%
inhibition [2]: 37%

CC(C)[C@H](NC(=O)[C@H](C)NC(=O)[C@@H](NC(=O)[C@H](C)NC(=O)/C=C/C(=O)NCC(=O)NCC(=O)N[C@@H](Cc1ccccc1)C(=O)O)C1CCCCC1)C(N)=O (HELM PEPTIDE1{[O=C(/C=C/C(=O)[*:2])NCC(=O)NCC(=O)N[C@@H](Cc1ccccc1)C(=O)O].A.[O=C([C@@H](N[*:1])C1CCCCC1)[*:2]].A.V.[am]}$$$$V2.0)
inhibition [1]: 31%
inhibition [2]: 26%

CC(=O)NC[C@H](NC(=O)/C=C/C(=O)N[C@@H](C)C(=O)NCC(=O)N[C@@H](Cc1ccccc1)C(=O)O)C(=O)N[C@H](C(=O)N[C@@H](C)C(=O)N[C@H](C(N)=O)C(C)C)c1ccccc1 (HELM PEPTIDE1{[C[C@H](NC(=O)/C=C/C(=O)[*:2])C(=O)NCC(=O)N[C@@H](Cc1ccccc1)C(=O)O].[O=C([C@H](CN[*:3])N[*:1])[*:2]].[Phg].A.V.[am]}|PEPTIDE2{[ac]}$PEPTIDE1,PEPTIDE2,2:R3-1:R2$$$V2.0)
inhibition [1]: 35%
inhibition [2]: 34%

CC(C)C[C@H](NC(=O)[C@@H](NC(=O)[C@H](Cc1ccccc1)NC(=O)/C=C/C(=O)NCC(=O)NCC(=O)N[C@@H](Cc1ccccc1)C(=O)O)c1ccccc1)C(=O)N[C@H](C(N)=O)C(C)C (HELM PEPTIDE1{[O=C(/C=C/C(=O)[*:2])NCC(=O)NCC(=O)N[C@@H](Cc1ccccc1)C(=O)O].F.[Phg].L.V.[am]}$$$$V2.0)
inhibition [1]: 40%
inhibition [2]: 71%

CC(C)C[C@H](NC(=O)[C@@H](NC(=O)[C@H](CC(N)=O)NC(=O)/C=C/C(=O)N[C@@H](C)C(=O)NCC(=O)N[C@@H](Cc1ccccc1)C(=O)O)c1ccccc1)C(=O)N[C@H](C(N)=O)C(C)C (HELM PEPTIDE1{[C[C@H](NC(=O)/C=C/C(=O)[*:2])C(=O)NCC(=O)N[C@@H](Cc1ccccc1)C(=O)O].N.[Phg].L.V.[am]}$$$$V2.0)
inhibition [1]: 55%
inhibition [2]: 55%

CC[C@H](C)[C@H](NC(=O)[C@H](C)NC(=O)/C=C/C(=O)N[C@@H](C)C(=O)NCC(=O)N[C@@H](Cc1ccccc1)C(=O)O)C(=O)N[C@H](C(=O)N[C@H](C(N)=O)C(C)C)C(C)C (HELM PEPTIDE1{[C[C@H](NC(=O)/C=C/C(=O)[*:2])C(=O)NCC(=O)N[C@@H](Cc1ccccc1)C(=O)O].A.I.V.V.[am]}$$$$V2.0)
inhibition [1]: 30%
inhibition [2]: 34%

CC(C)[C@H](NC(=O)[C@H](C)NC(=O)[C@H](Cc1ccccc1)NC(=O)[C@H](C)NC(=O)/C=C/C(=O)N[C@@H](C)C(=O)NCC(=O)N[C@@H](Cc1ccccc1)C(=O)O)C(N)=O (HELM PEPTIDE1{[C[C@H](NC(=O)/C=C/C(=O)[*:2])C(=O)NCC(=O)N[C@@H](Cc1ccccc1)C(=O)O].A.F.A.V.[am]}$$$$V2.0)
inhibition [1]: 51%
inhibition [2]: 18%

CC(C)[C@H](NC(=O)[C@H](C)NC(=O)[C@H](Cc1ccccc1)NC(=O)[C@H](C)NC(=O)/C=C/C(=O)NCC(=O)NCC(=O)N[C@@H](Cc1ccccc1)C(=O)O)C(N)=O (HELM PEPTIDE1{[O=C(/C=C/C(=O)[*:2])NCC(=O)NCC(=O)N[C@@H](Cc1ccccc1)C(=O)O].A.F.A.V.[am]}$$$$V2.0)
inhibition [1]: 44%
inhibition [2]: 45%

CC(C)[C@H](NC(=O)[C@@H](NC(=O)[C@@H](NC(=O)[C@H](C)NC(=O)/C=C/C(=O)N[C@@H](C)C(=O)NCC(=O)N[C@@H](Cc1ccccc1)C(=O)O)c1ccccc1)C(C)C)C(N)=O (HELM PEPTIDE1{[C[C@H](NC(=O)/C=C/C(=O)[*:2])C(=O)NCC(=O)N[C@@H](Cc1ccccc1)C(=O)O].A.[Phg].V.V.[am]}$$$$V2.0)
inhibition [1]: 38%
inhibition [2]: 50%

CC(C)C[C@H](NC(=O)[C@H](CC(N)=O)NC(=O)/C=C/C(=O)NCC(=O)NCC(=O)N[C@@H](Cc1ccccc1)C(=O)O)C(=O)N[C@H](C(=O)N[C@H](C(N)=O)C(C)C)C(C)C (HELM PEPTIDE1{[O=C(/C=C/C(=O)[*:2])NCC(=O)NCC(=O)N[C@@H](Cc1ccccc1)C(=O)O].N.L.V.V.[am]}$$$$V2.0)
inhibition [1]: 48%
inhibition [2]: 52%

CC(C)[C@H](NC(=O)[C@H](C)NC(=O)[C@H](Cc1ccccc1)NC(=O)[C@H](CCC(N)=O)NC(=O)/C=C/C(=O)N[C@@H](C)C(=O)NCC(=O)N[C@@H](Cc1ccccc1)C(=O)O)C(N)=O (HELM PEPTIDE1{[C[C@H](NC(=O)/C=C/C(=O)[*:2])C(=O)NCC(=O)N[C@@H](Cc1ccccc1)C(=O)O].Q.F.A.V.[am]}$$$$V2.0)
inhibition [1]: 25%
inhibition [2]: 30%

CC(C)C[C@H](NC(=O)[C@@H](NC(=O)[C@H](Cc1ccccc1)NC(=O)/C=C/C(=O)N[C@@H](C)C(=O)NCC(=O)N[C@@H](Cc1ccccc1)C(=O)O)C1CCCCC1)C(=O)N[C@H](C(N)=O)C(C)C (HELM PEPTIDE1{[C[C@H](NC(=O)/C=C/C(=O)[*:2])C(=O)NCC(=O)N[C@@H](Cc1ccccc1)C(=O)O].F.[O=C([C@@H](N[*:1])C1CCCCC1)[*:2]].L.V.[am]}$$$$V2.0)
inhibition [1]: 56%
inhibition [2]: 49%

CC(=O)NC[C@H](NC(=O)/C=C/C(=O)N[C@@H](C)C(=O)NCC(=O)N[C@@H](Cc1ccccc1)C(=O)O)C(=O)N[C@H](C(=O)N[C@@H](CC(C)C)C(=O)N[C@H](C(N)=O)C(C)C)C1CCCCC1 ({Fumaroyl(AlaGlyPheOH)}-[Dap](Ac)[Chg]LV-NH2)
inhibition [1]: 56%
inhibition [2]: 51%

CC(=O)NC[C@H](NC(=O)/C=C/C(=O)NCC(=O)NCC(=O)N[C@@H](Cc1ccccc1)C(=O)O)C(=O)N[C@H](C(=O)N[C@H](C(=O)N[C@H](C(N)=O)C(C)C)C(C)C)c1ccccc1 (HELM PEPTIDE1{[O=C(/C=C/C(=O)[*:2])NCC(=O)NCC(=O)N[C@@H](Cc1ccccc1)C(=O)O].[O=C([C@H](CN[*:3])N[*:1])[*:2]].[Phg].V.V.[am]}|PEPTIDE2{[ac]}$PEPTIDE1,PEPTIDE2,2:R3-1:R2$$$V2.0)
inhibition [1]: 25%
inhibition [2]: 40%
